Data: ChEMBL document CHEMBL5724801, “EUbOPEN Chemogenomics Library - Multiplex” (2024)
Several values for one entry are separate records, joined by “and”; a condition that tells them apart may be missing. Identical values can stand only once.

Test system: U2OS
Assay: Multiplex assay against U2OS
Type: toxicity, cell-based
Settings: human
In short: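 Imaging took place on a CQ1 microscope at 37°C and 5% CO2 once compound had been added to live cells stained at seeding with Hoechst33342, BioTracker Green Microtubule Cytoskeleton Dye, MitoTracker Red and Annexin V Alexa Fluor 680. CellPathfinder machine-learning gating classed cells as Hoechst high-intensity objects or normal cells, classed normal cells as having healthy, pyknosed or fragmented nuclei, and classed pyknosed cells as mitotic or apoptotic. Tubulin, mitochondrial-mass and membrane-permeability phenotypes are per cents of the healthy-nucleus cells.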

[1] = 12 h, 1 µM, compound concentration 1 uM
[2] = 12 h, 10 µM, compound concentration 10 uM
[3] = 24 h, 1 µM, compound concentration 1 uM
[4] = 24 h, 10 µM, compound concentration 10 uM
[5] = 48 h, 1 µM, compound concentration 1 uM
[6] = 48 h, 10 µM, compound concentration 10 uM

SMILES: C[C@H](NC(=O)c1c(C(F)F)nn(C)c1Oc1cccc(C(F)(F)F)c1)c1ccc(C(=O)O)cc1 [PALUPIPRANT]
- Population Apoptotic (%) [1]: 60% and 91%
- Population Fragmented Nuclei (%) [1]: 27% and 12%
- Population Healthy Nuclei (%) [1]: 63% and 78%
- Population Hoechst High Intensity Objects (%) [1]: 3% and 0%
- Population Membrane Permeable-Phenotype (%) [1]: 4%
- Population Mitochondria Different-Phenotype (%) [1]: 1% and 0%
- Population Normal (%) [1]: 96% and 99%
- Population Pyknosed Nuclei (%) [1]: 8% and 9%
- Population Tubulin-Different-Phenotype (%) [1]: 1% and 2%
- Total Cell Count [1]: 266 and 132
- Population Apoptotic (%) [2]: 83% and 100%
- Population Fragmented Nuclei (%) [2]: 28% and 13%
- Population Healthy Nuclei (%) [2]: 62% and 77%
- Population Hoechst High Intensity Objects (%) [2]: 3%
- Population Membrane Permeable-Phenotype (%) [2]: 7% and 5%
- Population Mitochondria Different-Phenotype (%) [2]: 4% and 2%
- Population Mitotic Cells (%) [2]: 16% and 0%
- Population Normal (%) [2]: 96%
- Population Pyknosed Nuclei (%) [2]: 8%
- Population Tubulin-Different-Phenotype (%) [2]: 5% and 2%
- Total Cell Count [2]: 293 and 117
- Population Apoptotic (%) [3]: 87% and 94%
- Population Fragmented Nuclei (%) [3]: 20% and 14%
- Population Healthy Nuclei (%) [3]: 72% and 73%
- Population Hoechst High Intensity Objects (%) [3]: 2% and 1%
- Population Membrane Permeable-Phenotype (%) [3]: 4% and 5%
- Population Mitochondria Different-Phenotype (%) [3]: 1% and 0%
- Population Mitotic Cells (%) [3]: 12% and 5%
- Population Normal (%) [3]: 97% and 98%
- Population Pyknosed Nuclei (%) [3]: 7% and 11%
- Population Tubulin-Different-Phenotype (%) [3]: 3% and 5%
- Total Cell Count [3]: 316 and 147
- Population Apoptotic (%) [4]: 91%
- Population Fragmented Nuclei (%) [4]: 18% and 13%
- Population Healthy Nuclei (%) [4]: 74% and 77%
- Population Hoechst High Intensity Objects (%) [4]: 2%
- Population Membrane Permeable-Phenotype (%) [4]: 5%
- Population Mitochondria Different-Phenotype (%) [4]: 3% and 1%
- Population Mitotic Cells (%) [4]: 8%
- Population Normal (%) [4]: 97%
- Population Pyknosed Nuclei (%) [4]: 7% and 8%
- Population Tubulin-Different-Phenotype (%) [4]: 1% and 0%
- Total Cell Count [4]: 339 and 139
- Population Apoptotic (%) [5]: 82% and 92%
- Population Fragmented Nuclei (%) [5]: 15%
- Population Healthy Nuclei (%) [5]: 73% and 70%
- Population Hoechst High Intensity Objects (%) [5]: 2% and 0%
- Population Membrane Permeable-Phenotype (%) [5]: 3%
- Population Mitochondria Different-Phenotype (%) [5]: 1% and 0%
- Population Mitotic Cells (%) [5]: 17% and 7%
- Population Normal (%) [5]: 97% and 99%
- Population Pyknosed Nuclei (%) [5]: 11% and 13%
- Population Tubulin-Different-Phenotype (%) [5]: 1% and 2%
- Total Cell Count [5]: 426 and 207
- Population Apoptotic (%) [6]: 91% and 85%
- Population Fragmented Nuclei (%) [6]: 18% and 14%
- Population Healthy Nuclei (%) [6]: 73% and 79%
- Population Hoechst High Intensity Objects (%) [6]: 2% and 1%
- Population Membrane Permeable-Phenotype (%) [6]: 5% and 1%
- Population Mitochondria Different-Phenotype (%) [6]: 3% and 1%
- Population Mitotic Cells (%) [6]: 8% and 14%
- Population Normal (%) [6]: 97% and 98%
- Population Pyknosed Nuclei (%) [6]: 7% and 6%
- Population Tubulin-Different-Phenotype (%) [6]: 3% and 0%
- Total Cell Count [6]: 463 and 223

SMILES: CN1CC[C@@]23CCCC[C@@H]2[C@@H]1Cc1ccc(O)cc13.O=C(O)C(O)C(O)C(=O)O
- Population Apoptotic (%) [1]: 38.64% and 62.96%
- Population Fragmented Nuclei (%) [1]: 1.53% and 2.17%
- Population Healthy Nuclei (%) [1]: 88.86% and 78.26%
- Population Hoechst High Intensity Objects (%) [1]: 1.51% and 0%
- Population Membrane Permeable-Phenotype (%) [1]: 1.23% and 1.85%
- Population Mitochondria Different-Phenotype (%) [1]: 0% and 11.11%
- Population Mitotic Cells (%) [1]: 61.36% and 37.04%
- Population Normal (%) [1]: 98.49% and 100%
- Population Pyknosed Nuclei (%) [1]: 9.61% and 19.57%
- Population Tubulin-Different-Phenotype (%) [1]: 0%
- Population Apoptotic (%) [2]: 33.33% and 60%
- Population Healthy Nuclei (%) [2]: 88.89% and 58.2%
- Population Hoechst High Intensity Objects (%) [2]: 0%
- Population Membrane Permeable-Phenotype (%) [2]: 1.19% and 4.7%
- Population Mitochondria Different-Phenotype (%) [2]: 0.89% and 6.71%
- Population Mitotic Cells (%) [2]: 66.67% and 40%
- Population Normal (%) [2]: 100%
- Population Pyknosed Nuclei (%) [2]: 9.52% and 5.86%
- Population Tubulin-Different-Phenotype (%) [2]: 1.49% and 0.67%
- Total Cell Count [2]: 378 and 256
- Population Apoptotic (%) [3]: 53.33% and 66.67%
- Population Fragmented Nuclei (%) [3]: 1.7% and 1.75%
- Population Healthy Nuclei (%) [3]: 91.36% and 85.96%
- Population Hoechst High Intensity Objects (%) [3]: 1.22% and 0%
- Population Membrane Permeable-Phenotype (%) [3]: 0.68% and 2.72%
- Population Mitotic Cells (%) [3]: 46.67% and 33.33%
- Population Normal (%) [3]: 98.78% and 100%
- Population Pyknosed Nuclei (%) [3]: 6.94% and 12.28%
- Population Tubulin-Different-Phenotype (%) [3]: 0.51% and 0.68%
- Population Apoptotic (%) [4]: 32.2% and 38.89%
- Population Healthy Nuclei (%) [4]: 87.76% and 63.54%
- Population Hoechst High Intensity Objects (%) [4]: 0%
- Population Membrane Permeable-Phenotype (%) [4]: 1.07% and 3.28%
- Population Mitochondria Different-Phenotype (%) [4]: 0.43% and 3.83%
- Population Mitotic Cells (%) [4]: 67.8% and 61.11%
- Population Normal (%) [4]: 100%
- Population Pyknosed Nuclei (%) [4]: 11.11% and 6.25%
- Population Tubulin-Different-Phenotype (%) [4]: 1.07% and 1.09%
- Total Cell Count [4]: 531 and 288
- Population Apoptotic (%) [5]: 45.92% and 51.61%
- Population Fragmented Nuclei (%) [5]: 4.22% and 1.42%
- Population Healthy Nuclei (%) [5]: 87.82% and 87.54%
- Population Hoechst High Intensity Objects (%) [5]: 0.88% and 0%
- Population Membrane Permeable-Phenotype (%) [5]: 0.55% and 2.44%
- Population Mitochondria Different-Phenotype (%) [5]: 0.09% and 6.91%
- Population Mitotic Cells (%) [5]: 54.08% and 48.39%
- Population Normal (%) [5]: 99.12% and 100%
- Population Pyknosed Nuclei (%) [5]: 7.95% and 11.03%
- Population Tubulin-Different-Phenotype (%) [5]: 0.37% and 1.22%
- Population Apoptotic (%) [6]: 45.36% and 57.14%
- Population Healthy Nuclei (%) [6]: 87.24% and 75.39%
- Population Hoechst High Intensity Objects (%) [6]: 0.1% and 0%
- Population Membrane Permeable-Phenotype (%) [6]: 0.68% and 1.72%
- Population Mitochondria Different-Phenotype (%) [6]: 0.34% and 3.09%
- Population Mitotic Cells (%) [6]: 54.64% and 42.86%
- Population Normal (%) [6]: 99.9% and 100%
- Population Pyknosed Nuclei (%) [6]: 9.59% and 7.25%
- Population Tubulin-Different-Phenotype (%) [6]: 0.45% and 0.34%
- Total Cell Count [6]: 1012 and 386

SMILES: CCCn1c(=O)c2[nH]c(C3CCCC3)nc2n(CCC)c1=O [1,3-DIPROPYL-8-CYCLOPENTYLXANTHINE [DPCPX]]
- Population Apoptotic (%) [1]: 87% and 93%
- Population Fragmented Nuclei (%) [1]: 25% and 15%
- Population Healthy Nuclei (%) [1]: 64% and 72%
- Population Hoechst High Intensity Objects (%) [1]: 1% and 0%
- Population Membrane Permeable-Phenotype (%) [1]: 1% and 7%
- Population Mitochondria Different-Phenotype (%) [1]: 3% and 4%
- Population Mitotic Cells (%) [1]: 12% and 6%
- Population Normal (%) [1]: 98% and 100%
- Population Pyknosed Nuclei (%) [1]: 9% and 12%
- Population Tubulin-Different-Phenotype (%) [1]: 1% and 5%
- Total Cell Count [1]: 250 and 125
- Population Apoptotic (%) [2]: 68% and 100%
- Population Fragmented Nuclei (%) [2]: 30% and 21%
- Population Healthy Nuclei (%) [2]: 60% and 69%
- Population Hoechst High Intensity Objects (%) [2]: 2% and 3%
- Population Membrane Permeable-Phenotype (%) [2]: 5% and 6%
- Population Mitochondria Different-Phenotype (%) [2]: 1% and 9%
- Population Normal (%) [2]: 97% and 96%
- Population Pyknosed Nuclei (%) [2]: 9% and 8%
- Population Tubulin-Different-Phenotype (%) [2]: 3%
- Total Cell Count [2]: 206 and 96
- Population Apoptotic (%) [3]: 83% and 87%
- Population Fragmented Nuclei (%) [3]: 24% and 13%
- Population Healthy Nuclei (%) [3]: 68% and 74%
- Population Hoechst High Intensity Objects (%) [3]: 3% and 2%
- Population Membrane Permeable-Phenotype (%) [3]: 5% and 8%
- Population Mitochondria Different-Phenotype (%) [3]: 3%
- Population Mitotic Cells (%) [3]: 16% and 12%
- Population Normal (%) [3]: 96% and 97%
- Population Pyknosed Nuclei (%) [3]: 7% and 11%
- Population Tubulin-Different-Phenotype (%) [3]: 4%
- Total Cell Count [3]: 261 and 138
- Population Apoptotic (%) [4]: 89% and 100%
- Population Fragmented Nuclei (%) [4]: 27% and 21%
- Population Healthy Nuclei (%) [4]: 64% and 71%
- Population Hoechst High Intensity Objects (%) [4]: 2% and 4%
- Population Membrane Permeable-Phenotype (%) [4]: 7% and 3%
- Population Mitochondria Different-Phenotype (%) [4]: 0% and 3%
- Population Mitotic Cells (%) [4]: 10% and 0%
- Population Normal (%) [4]: 97% and 95%
- Population Pyknosed Nuclei (%) [4]: 8% and 6%
- Population Tubulin-Different-Phenotype (%) [4]: 0%
- Total Cell Count [4]: 234 and 120
- Population Apoptotic (%) [5]: 86% and 92%
- Population Fragmented Nuclei (%) [5]: 20% and 17%
- Population Healthy Nuclei (%) [5]: 69%
- Population Hoechst High Intensity Objects (%) [5]: 1% and 2%
- Population Membrane Permeable-Phenotype (%) [5]: 3% and 8%
- Population Mitochondria Different-Phenotype (%) [5]: 1% and 4%
- Population Mitotic Cells (%) [5]: 13% and 8%
- Population Normal (%) [5]: 98% and 97%
- Population Pyknosed Nuclei (%) [5]: 10% and 13%
- Population Tubulin-Different-Phenotype (%) [5]: 2% and 3%
- Total Cell Count [5]: 364 and 196
- Population Apoptotic (%) [6]: 77% and 100%
- Population Fragmented Nuclei (%) [6]: 24% and 19%
- Population Healthy Nuclei (%) [6]: 62% and 73%
- Population Hoechst High Intensity Objects (%) [6]: 2% and 3%
- Population Membrane Permeable-Phenotype (%) [6]: 4% and 5%
- Population Mitochondria Different-Phenotype (%) [6]: 1% and 3%
- Population Mitotic Cells (%) [6]: 22% and 0%
- Population Normal (%) [6]: 97% and 96%
- Population Pyknosed Nuclei (%) [6]: 12% and 6%
- Population Tubulin-Different-Phenotype (%) [6]: 3% and 0%
- Total Cell Count [6]: 322 and 165
